Source: PubChem BioAssay
CAL PDZ FP-1 – untagged CAL PDZ binding inhibitors, primary screen, biochemical, fluorescence polarization, HTS; Golgi-associated PDZ and coiled-coil motif-containing protein (Homo sapiens), Q9HD26; inhibition, % at 24.9 µM; purified CAL PDZ, TMR-peptide fluorescence polarization, 1 h; 300,000 compounds, 0.92% hits; AID 602252, 2012;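 active means mean inhibition of at least 30% with at least half of replicates also reaching 30%; inconclusive means no clear call, values can overlap the other calls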
CAL PDZ FP-2 – CAL PDZ peptide-binding inhibitors, primary screen, biochemical, fluorescence polarization, Cer-tagged CAL PDZ, HTS; purified CAL PDZ, TMR-peptide fluorescence polarization, 1 h; inhibition, % at 20 µM; 330,000 compounds, 0.02% hits; AID 504414, 2011; Golgi-associated PDZ and coiled-coil motif-containing protein (Homo sapiens), Q9HD26;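 active means highest replicate inhibition of at least 40%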
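material = purified tagged CAL PDZ domain construct (CerCALP) | buffer or medium = sodium phosphate/NaCl buffer pH 7.4 with TCEP, IgG, Thesit | reagent = TMR-labelled reporter peptide T*-PRC34 bound in PDZ groove | incubation = 1 h room-temperature incubation prior to read | measured by = fluorescence polarization (mP) | evaluation = percent inhibition from loss of millipolarization | control set = unlabelled peptide and DMSO controls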
miR-122 sensor – miR-122 Renilla sensor signal increase in Huh7, primary screen, miR-122 inhibitor project, cell-based, single point, plate reader; Huh7 miR-122 Renilla luciferase sensor, 48 h; neutral wells = 0, positive control = 100; AID 602342, 2012; activation (reporter increase), % at 12.5 µM; 340,000 compounds, 0.3% hits;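 active means mean replicate activation score at least 90 and every replicate individually at or above 90; inconclusive means only one of the two criteria met; inactive means neither criterion met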;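 further: higher luciferase means less miR-122 activity so hits act as miR-122 inhibitors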
SR-BI uptake up – activators of SR-BI mediated DiI-HDL uptake, primary screen, ldlA[mSR-BI] CHO cells, DiI fluorescence; AID 504775, 2011; 320,000 compounds, 0.096% hits; 3 h; 100 = double the neutral-control signal; activation, % at 12.5 µM;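 active means mean replicate activation of at least 60% and every replicate at or above 60%; inconclusive means mean or all-replicate condition met, but not both; inactive means mean below 60% and not all replicates reaching 60%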
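Material – SR-BI-overexpressing, LDLR-lacking CHO cells · Medium – BSA-supplemented, HEPES-buffered Ham's F12, pH 7.4 · Doses – single concentration · Times – compound with DiI-HDL co-incubation, 3 h at 37 °C · Measured by – bottom-read fluorescence, 550/595 nm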
SR-BI HDL uptake – inhibitors of SR-BI mediated HDL lipid uptake, primary screen, ldlA[mSR-BI] cells, fluorescence, single point; Scavenger receptor class B member 1 (Mus musculus), Q61009; ldlA[mSR-BI] CHO cells, DiI-HDL uptake fluorescence, 3 h; inhibition, % at 12.5 µM; 320,000 compounds, 0.96% hits; AID 488896, 2010;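 active means mean replicate inhibition of at least 70% and a set share of replicates each scoring 70 or more; inconclusive means meets just one of the two criteria; inactive means fails both criteria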
Target sequence (Q61009 whole entry, looked up): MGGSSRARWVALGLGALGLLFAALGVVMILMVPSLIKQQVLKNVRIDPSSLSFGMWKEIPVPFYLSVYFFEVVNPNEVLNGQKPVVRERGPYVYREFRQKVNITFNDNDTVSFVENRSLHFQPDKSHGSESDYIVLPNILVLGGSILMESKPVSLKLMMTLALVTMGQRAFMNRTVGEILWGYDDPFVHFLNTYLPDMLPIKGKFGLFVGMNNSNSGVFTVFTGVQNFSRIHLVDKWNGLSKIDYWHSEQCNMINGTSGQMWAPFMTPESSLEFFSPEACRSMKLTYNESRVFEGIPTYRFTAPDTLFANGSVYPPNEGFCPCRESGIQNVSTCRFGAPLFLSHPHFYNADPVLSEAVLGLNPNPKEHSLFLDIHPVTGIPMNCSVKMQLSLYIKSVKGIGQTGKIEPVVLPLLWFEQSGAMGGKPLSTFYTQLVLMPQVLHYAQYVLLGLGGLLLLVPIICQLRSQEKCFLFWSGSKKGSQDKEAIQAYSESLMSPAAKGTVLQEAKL
ARNT-TACC3 inh – disruptors of ARNT/TACC3 protein interaction, primary screen, biochemical, AlphaScreen, single concentration; Transforming acidic coiled-coil-containing protein 3 (Homo sapiens), Q9Y6A5; 390,000 compounds, 0.66% hits; AlphaScreen His-ARNT PAS-B/GST-TACC3 binding, luminescence; TACC3 fragment carries E629A point mutation; inhibition, % at 9.99 µM;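 active means mean inhibition of replicates at least 50% and at least half of replicates each reaching 50%; inconclusive means half or more replicates reach 50% but mean below 50%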
DiI quench – DiI fluorescence quenching in cell-free counter-screen | 470 compounds, 20% hits | AC50, µM (doses to about 35 µM) | cell-free DiI-HDL fluorescence quenching, 30 min | shares compounds with SR-BI HDL uptake;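 active means quenching, a falling signal, with AC50 below a set limit tied to the top valid dose, actives reach about 32 µM in these data; inconclusive means no clear call, values can overlap the other calls; inactive means rising signal, and the rest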
A number is an active result; - = inactive; ? = inconclusive; . = no result shown. Hits are enriched below; roughly 2.1% of the tested compounds scored in any of these assays.

SMILES	CAL PDZ FP-1	CAL PDZ FP-2	miR-122 sensor	SR-BI uptake up	SR-BI HDL uptake	ARNT-TACC3 inh	DiI quench
CCC(C)c1ccccc1N1CC(C(=O)N2CCN(S(=O)(=O)c3cccc([N+](=O)[O-])c3)CC2)CC1=O (stereo not drawn)	-	-	.	-	-	.	-
Cc1nn(Cc2ccccc2)c(C)c1NC(=O)c1cc2nc(-c3ccco3)cc(C(F)(F)F)n2n1	-	-	-	-	83	-	-
CCC(=O)N1[C@@H]2Cn3c(ccc(/C=C/c4ccccc4)c3=O)[C@H]1[C@@H](C(=O)N(C)C)[C@@H]2CO	.	.	-	.	.	-	.
CN(C)C(=O)C[C@H]1CC[C@H]2[C@@H](COc3ccc(NC(=O)c4cnccn4)cc3C(=O)N2C)O1	.	.	-	.	.	-	.
CC(C)C(=O)Nc1ccc2c(c1)C(=O)N(C)[C@@H]1CC[C@H](CC(=O)NC3CCCC3)O[C@@H]1CO2	.	.	-	.	.	.	.
CCCCC(=O)Nc1cccc(NC(=O)c2ccccc2Br)c1	-	-	-	-	74	-	-
COc1ccc(NC(=O)C2CCN(C(=O)c3ccc(OC)cc3)CC2)cc1	-	-	-	-	115	-	-
COC(=O)c1sccc1NC(=O)c1c(Cl)cccc1Cl	-	.	-	-	-	-	.
Cc1ccc(-c2ccc3c(c2)O[C@@H](CN(C)C(=O)Nc2ccccc2)[C@@H](C)CN([C@@H](C)CO)S3(=O)=O)cc1	.	.	.	.	.	-	.
Cc1nc(NCc2cccnc2)c2c3c(sc2n1)CC(C)CC3 (stereo not drawn)	-	-	.	-	?	-	-
COc1ccc(-c2cc(C(F)(F)F)nc(SCC(=O)NCCN3CCOCC3)n2)cc1OC	-	-	.	-	-	-	.
CCCN1C[C@@H](C)[C@@H](OC)CN(C)C(=O)c2cc(NC(=O)c3cccc(F)c3)ccc2OC[C@H]1C	.	.	-	.	.	-	.
O=[N+]([O-])c1cc([N+](=O)[O-])c2cccnc2c1Oc1ccccc1O	-	-	-	-	-	-	.
COc1ccc2c(c1)OC[C@H]1[C@H]2N2C(=O)c3cc(Cl)ccc3NC(=O)[C@@]2(C)[C@H]1c1ccccc1	-	-	.	-	72	-	-
CCc1sc(N2C(=O)C3C4CCC(C4=C(C)C)C3C2=O)nc1-c1ccccc1 (stereo not drawn)	-	-	-	-	84	-	-
COc1cccc(-c2ccc3c(c2)[C@@H]2[C@@H](CCN2C(=O)c2ccc(F)cc2)[C@@H](CO)N3)c1	.	.	-	.	.	-	.
CC1Cc2ccccc2N1C(=O)Cn1nnc(-c2ccccc2NC(=O)C2CCC2)n1 (stereo not drawn)	-	-	-	-	79	-	-
COc1ccccc1CCc1nnc(CCC(=O)N(C)Cc2cccc3cnccc23)o1	-	-	-	-	75	.	-
C[C@H]1CCCCO[C@H](CN(C)C(=O)Nc2ccc(C(F)(F)F)cc2)[C@@H](C)CN([C@@H](C)CO)C(=O)c2cc(NC(=O)Nc3ccccc3)ccc2O1	.	.	-	.	.	-	.
CC(Sc1nc2cc([N+](=O)[O-])ccc2n1-c1ccc(F)cc1)C(=O)NCc1ccc2c(c1)OCO2 (stereo not drawn)	-	-	-	-	82	-	-
CO[C@H]1CN(C)C(=O)c2ccc(NC(=O)c3ccccc3)cc2OC[C@@H](C)N(C(C)=O)C[C@@H]1C	.	.	-	.	.	-	.
O=C(c1cccnc1)N1C[C@H]2[C@@H](c3ccccc31)[C@H](CO)N2C(=O)Nc1ccc(F)cc1	.	.	-	.	.	.	.
O=C(NCCN1CCCCC1)[C@H]1[C@H](CO)[C@H]2Cn3c(cccc3=O)[C@@H]1N2C(=O)C1CCCCC1	.	.	-	.	.	-	.
Cc1noc(C)c1NC(=O)Nc1ccc2c(c1)CC(=O)N([C@H](C)CO)C[C@H](C)[C@@H](CN(C)C(=O)Nc1ccc3c(c1)OCO3)O2	.	.	-	.	.	-	.
C[C@H]1CN([C@@H](C)CO)C(=O)Cc2cc(NS(=O)(=O)c3cccs3)ccc2O[C@@H]1CN(C)S(=O)(=O)c1cccs1	.	.	-	.	.	.	.
SMILES	CAL PDZ FP-1	CAL PDZ FP-2	miR-122 sensor	SR-BI uptake up	SR-BI HDL uptake	ARNT-TACC3 inh	DiI quench
CN(CC(=O)Nc1ccc(Cl)c(Cl)c1)C(=O)C1CCC1	.	-	-	-	-	.	.
CCCCC(c1nnnn1CC1CCCO1)N1CCN(c2cc(Cl)ccc2C)CC1 (stereo not drawn)	-	.	-	-	82	-	-
CCn1nc(C)c(CN2CCc3c([nH]c4ccccc34)C2c2ccc(F)c(OC)c2)c1C (stereo not drawn)	-	-	.	-	82	.	-
O=C(O)c1cc(Br)ccn1	-	-	-	-	-	-	.
CC1CN(c2oc(COc3ccc(Cl)cc3Cl)nc2C#N)CC(C)O1 (stereo not drawn)	-	-	-	-	81	-	-
CN1C(=O)c2cc(NC(=O)Cc3ccccc3)ccc2OC[C@@H]2O[C@@H](CC(=O)NC3CCC3)CC[C@H]21	.	.	-	.	.	-	.
O=c1[nH]c(CN2CCN(c3ccccc3)CC2)nc2scc(-c3ccccc3)c12	-	-	-	.	.	-	.
COc1ccc([C@H]2/C=C\CN(S(=O)(=O)c3ccc(C)cc3)[C@@H](C)C(=O)N2Cc2ccc(F)cc2)cc1	-	-	-	-	-	-	-
CN1[C@H](CO)[C@@H]2c3ccccc3N(C(=O)c3ccc(F)cc3)C[C@@H]21	.	.	-	.	.	-	.
C[C@H]1CN([C@@H](C)CO)S(=O)(=O)c2ccc(-c3ccc(F)cc3)cc2O[C@H]1CN(C)C(=O)Nc1ccc(F)cc1	.	.	-	.	.	.	.
CC(C)C(=O)Nc1ccc2c(c1)C(=O)N(C)[C@@H]1CC[C@@H](CC(=O)NCC3CC3)O[C@@H]1CO2	.	.	-	.	.	-	.
CNC(=O)c1ccc(Nc2nnc(-c3ccc(O)cc3)c3ccccc23)cc1	-	-	-	-	99	-	-
CCOc1ccc(NS(=O)(=O)c2ccc(C(=O)NNC(=O)c3ccccc3O)cc2)cc1	-	-	.	-	127	-	0.61µM
COc1ccc(N2CC(C(=O)NCCc3ccc(Cl)cc3)CC2=O)c(OC)c1 (stereo not drawn)	-	-	-	-	79	-	-
